Source: ChEMBL document CHEMBL3351764, “Design, synthesis and biological activity of flavonoid derivatives as selective agonists for neuromedin U 2 receptor” (Bioorg Med Chem, 2014)
The source made the active and inactive calls. The rule behind the calls is not given here.

What was measured:
[1] = molecular target: D(1A) dopamine receptor (Homo sapiens) (UniProt P21728); assay: Agonist activity at human D1 receptor at 100 uM to 5 mM
[2] = molecular target: Melanocyte-stimulating hormone receptor (Homo sapiens) (UniProt Q01726); assay: Agonist activity at human MC1 receptor at 100 uM to 5 mM
[3] = molecular target: Adenosine receptor A2a (Homo sapiens) (UniProt P29274); assay: Agonist activity at human A2a receptor at 100 uM to 5 mM
[4] = molecular target: Glucagon receptor (Homo sapiens) (UniProt P47871); assay: Agonist activity at human Glu receptor at 100 uM to 5 mM
[5] = molecular target: Adrenocorticotropic hormone receptor (Mus musculus) (UniProt Q64326); assay: Agonist activity at mouse MC2 receptor at 100 uM to 5 mM
[6] = molecular target: Melanocortin receptor 4 (Homo sapiens) (UniProt P32245); assay: Agonist activity at human MC4 receptor at 100 uM to 5 mM
[7] = molecular target: Melanocortin receptor 3 (Mus musculus) (UniProt P33033); assay: Agonist activity at mouse MC3 receptor at 100 uM to 5 mM
[8] = molecular target: T1, Muscarinic acetylcholine receptor M1 (Homo sapiens) (UniProt P11229); assay: Agonist activity at human M1 receptor at 100 uM to 5 mM
T1 sequence (whole entry): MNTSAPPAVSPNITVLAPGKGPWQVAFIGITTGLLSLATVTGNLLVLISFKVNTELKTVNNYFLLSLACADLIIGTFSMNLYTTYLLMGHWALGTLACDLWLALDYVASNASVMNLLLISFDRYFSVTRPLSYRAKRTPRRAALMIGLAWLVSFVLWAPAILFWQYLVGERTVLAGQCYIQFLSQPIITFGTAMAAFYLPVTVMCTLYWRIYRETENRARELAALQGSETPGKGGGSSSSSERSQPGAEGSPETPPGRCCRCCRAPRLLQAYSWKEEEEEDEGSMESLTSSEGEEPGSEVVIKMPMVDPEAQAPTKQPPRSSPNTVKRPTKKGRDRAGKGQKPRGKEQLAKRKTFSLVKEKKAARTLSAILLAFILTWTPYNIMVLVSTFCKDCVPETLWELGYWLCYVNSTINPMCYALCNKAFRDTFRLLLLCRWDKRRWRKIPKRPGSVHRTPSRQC

[9] = molecular target: T2, C5a anaphylatoxin chemotactic receptor 1 (Homo sapiens) (UniProt P21730); assay: Agonist activity at human C5a receptor at 100 uM to 5 mM
T2 sequence (whole entry): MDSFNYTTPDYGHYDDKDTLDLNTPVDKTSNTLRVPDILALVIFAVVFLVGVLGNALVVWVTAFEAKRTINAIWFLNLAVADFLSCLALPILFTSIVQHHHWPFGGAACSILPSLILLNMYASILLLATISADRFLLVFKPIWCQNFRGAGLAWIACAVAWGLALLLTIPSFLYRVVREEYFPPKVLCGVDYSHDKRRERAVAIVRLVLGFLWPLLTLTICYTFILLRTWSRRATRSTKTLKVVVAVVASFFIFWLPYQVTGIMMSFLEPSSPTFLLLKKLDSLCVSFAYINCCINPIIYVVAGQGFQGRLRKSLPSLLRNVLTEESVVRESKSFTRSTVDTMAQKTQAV

[10] = molecular target: Adrenocorticotropic hormone receptor (Homo sapiens) (UniProt Q01718); assay: Agonist activity at human MC2 receptor at 100 uM to 5 mM
[11] = molecular target: Melanin-concentrating hormone receptor 1 (Homo sapiens) (UniProt Q99705); assay: Agonist activity at human MCH1 receptor at 100 uM to 5 mM
[12] = molecular target: Melanocortin receptor 4 (Mus musculus) (UniProt P56450); assay: Agonist activity at mouse MC4 receptor at 100 uM to 5 mM
[13] = molecular target: Melanocortin receptor 3 (Homo sapiens) (UniProt P41968); assay: Agonist activity at human MC3 receptor at 100 uM to 5 mM
[14] = molecular target: Melanocyte-stimulating hormone receptor (Mus musculus) (UniProt Q01727); assay: Agonist activity at mouse MC1 receptor at 100 uM to 5 mM
Neuromedin-U receptor 2 = Neuromedin-U receptor 2 (Homo sapiens, UniProt Q9GZQ4); assay: Agonist activity at human NMU2R transfected in HEK293 cells after 7 hrs by luciferase reporter gene assay; assay type: cell-based
Method in brief: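 HEK-293 cells were stably co-transfected with a reporter gene construct and human NMU2R cDNA in pcDNA3.1(+), maintained under G418 selection at 37 °C in 5% CO2, then seeded and incubated overnight. Compounds were added at various concentrations for 7 h at 37 °C, followed by Bright-Glo luciferase read-out. Forskolin and NMU served as positive controls. EC50 was fitted by four-parameter logistic regression; means ± SEM of three independent experiments.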

[15] = molecular target: T3, Orexin receptor type 2 (Homo sapiens) (UniProt O43614); assay: Agonist activity at human orexin 2 receptor at 100 uM to 5 mM
T3 sequence (whole entry): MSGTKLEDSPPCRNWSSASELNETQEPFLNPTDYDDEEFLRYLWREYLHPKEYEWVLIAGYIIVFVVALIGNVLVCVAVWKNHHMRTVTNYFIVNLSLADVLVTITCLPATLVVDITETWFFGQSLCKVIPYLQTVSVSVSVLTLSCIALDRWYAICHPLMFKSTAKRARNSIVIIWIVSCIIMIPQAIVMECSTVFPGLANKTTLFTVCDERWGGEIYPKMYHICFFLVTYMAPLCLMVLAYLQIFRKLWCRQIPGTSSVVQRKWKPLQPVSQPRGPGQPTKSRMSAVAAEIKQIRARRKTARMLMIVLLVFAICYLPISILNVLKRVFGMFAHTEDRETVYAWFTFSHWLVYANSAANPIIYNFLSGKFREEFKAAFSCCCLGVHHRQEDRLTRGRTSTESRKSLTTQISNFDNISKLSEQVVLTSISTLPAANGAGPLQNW

Melanocortin receptor 4 (Homo sapiens), sequence (P32245 whole entry): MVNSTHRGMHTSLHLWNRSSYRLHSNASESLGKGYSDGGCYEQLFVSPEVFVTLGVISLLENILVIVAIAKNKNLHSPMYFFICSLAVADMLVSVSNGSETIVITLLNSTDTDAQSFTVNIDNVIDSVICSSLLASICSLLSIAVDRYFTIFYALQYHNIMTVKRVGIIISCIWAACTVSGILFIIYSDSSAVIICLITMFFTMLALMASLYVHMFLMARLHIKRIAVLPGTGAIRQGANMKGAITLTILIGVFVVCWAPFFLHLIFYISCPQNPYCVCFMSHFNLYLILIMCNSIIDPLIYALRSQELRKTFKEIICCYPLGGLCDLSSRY
Melanocyte-stimulating hormone receptor (Mus musculus), sequence (Q01727 whole entry, looked up): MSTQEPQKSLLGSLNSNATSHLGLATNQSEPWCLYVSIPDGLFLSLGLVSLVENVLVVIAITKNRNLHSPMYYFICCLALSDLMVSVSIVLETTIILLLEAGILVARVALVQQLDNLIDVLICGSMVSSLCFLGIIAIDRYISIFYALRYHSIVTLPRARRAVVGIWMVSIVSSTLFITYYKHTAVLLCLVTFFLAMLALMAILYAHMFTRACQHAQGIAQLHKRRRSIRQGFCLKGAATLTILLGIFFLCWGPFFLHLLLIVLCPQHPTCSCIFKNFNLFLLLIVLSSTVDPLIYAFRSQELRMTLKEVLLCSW
Adrenocorticotropic hormone receptor (Homo sapiens), sequence (Q01718 whole entry): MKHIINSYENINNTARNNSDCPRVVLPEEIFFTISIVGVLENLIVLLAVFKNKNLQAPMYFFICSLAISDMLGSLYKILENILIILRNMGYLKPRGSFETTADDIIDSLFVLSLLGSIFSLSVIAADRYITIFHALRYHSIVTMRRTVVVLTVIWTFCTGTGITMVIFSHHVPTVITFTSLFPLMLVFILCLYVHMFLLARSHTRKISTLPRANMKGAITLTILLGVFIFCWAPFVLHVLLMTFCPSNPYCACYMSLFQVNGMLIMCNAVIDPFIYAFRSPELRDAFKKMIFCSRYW
Melanocyte-stimulating hormone receptor (Homo sapiens), sequence (Q01726 whole entry, looked up): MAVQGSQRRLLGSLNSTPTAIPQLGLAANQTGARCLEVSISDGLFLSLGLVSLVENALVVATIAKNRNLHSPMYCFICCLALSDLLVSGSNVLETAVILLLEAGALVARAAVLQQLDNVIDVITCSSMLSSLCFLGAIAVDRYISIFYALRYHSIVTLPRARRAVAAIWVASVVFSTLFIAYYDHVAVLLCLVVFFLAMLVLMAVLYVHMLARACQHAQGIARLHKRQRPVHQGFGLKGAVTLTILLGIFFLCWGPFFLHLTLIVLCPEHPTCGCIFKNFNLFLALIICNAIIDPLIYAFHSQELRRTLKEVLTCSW
Melanocortin receptor 3 (Homo sapiens), sequence (P41968 whole entry): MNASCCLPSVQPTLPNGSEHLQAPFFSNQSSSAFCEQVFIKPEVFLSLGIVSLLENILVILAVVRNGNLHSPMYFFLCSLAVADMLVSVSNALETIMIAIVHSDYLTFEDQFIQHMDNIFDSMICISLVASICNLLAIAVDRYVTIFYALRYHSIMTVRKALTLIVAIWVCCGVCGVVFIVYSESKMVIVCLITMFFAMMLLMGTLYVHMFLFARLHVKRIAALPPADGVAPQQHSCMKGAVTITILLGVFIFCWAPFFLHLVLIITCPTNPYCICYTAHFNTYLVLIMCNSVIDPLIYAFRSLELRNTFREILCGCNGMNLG
D(1A) dopamine receptor (Homo sapiens), sequence (P21728 whole entry): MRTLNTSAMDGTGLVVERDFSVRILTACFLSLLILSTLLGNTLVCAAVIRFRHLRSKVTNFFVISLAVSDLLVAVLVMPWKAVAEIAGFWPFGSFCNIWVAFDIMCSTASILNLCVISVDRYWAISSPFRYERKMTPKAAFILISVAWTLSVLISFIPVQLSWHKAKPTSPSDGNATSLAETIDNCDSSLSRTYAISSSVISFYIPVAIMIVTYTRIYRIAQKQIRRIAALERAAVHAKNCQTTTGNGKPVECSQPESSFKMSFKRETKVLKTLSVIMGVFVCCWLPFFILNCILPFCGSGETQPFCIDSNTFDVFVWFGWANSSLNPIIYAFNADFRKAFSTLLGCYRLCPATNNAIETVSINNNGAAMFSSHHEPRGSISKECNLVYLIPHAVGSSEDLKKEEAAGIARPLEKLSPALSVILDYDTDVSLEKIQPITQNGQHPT
Glucagon receptor (Homo sapiens), sequence (P47871 whole entry): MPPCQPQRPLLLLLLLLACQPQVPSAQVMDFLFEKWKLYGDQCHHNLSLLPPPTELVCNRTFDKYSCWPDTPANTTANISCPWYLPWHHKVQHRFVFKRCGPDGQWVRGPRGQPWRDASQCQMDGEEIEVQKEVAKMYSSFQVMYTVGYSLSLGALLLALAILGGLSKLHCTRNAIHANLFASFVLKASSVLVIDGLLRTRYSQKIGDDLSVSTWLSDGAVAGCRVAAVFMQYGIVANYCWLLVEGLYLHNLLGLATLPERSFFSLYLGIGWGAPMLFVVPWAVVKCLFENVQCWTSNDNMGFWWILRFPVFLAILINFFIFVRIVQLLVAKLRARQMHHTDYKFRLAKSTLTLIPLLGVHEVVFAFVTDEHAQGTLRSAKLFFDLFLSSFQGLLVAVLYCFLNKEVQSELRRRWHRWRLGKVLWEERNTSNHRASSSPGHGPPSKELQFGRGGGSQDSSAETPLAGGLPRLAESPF
Adrenocorticotropic hormone receptor (Mus musculus), sequence (Q64326 whole entry): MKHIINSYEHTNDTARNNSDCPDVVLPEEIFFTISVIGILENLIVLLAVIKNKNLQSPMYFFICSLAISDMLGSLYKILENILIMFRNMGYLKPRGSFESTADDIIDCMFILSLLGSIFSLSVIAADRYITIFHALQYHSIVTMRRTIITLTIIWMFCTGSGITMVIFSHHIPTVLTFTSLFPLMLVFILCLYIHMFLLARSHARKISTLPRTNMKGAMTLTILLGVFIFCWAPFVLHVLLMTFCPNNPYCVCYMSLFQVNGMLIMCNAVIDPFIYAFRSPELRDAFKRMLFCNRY
Melanocortin receptor 4 (Mus musculus), sequence (P56450 whole entry): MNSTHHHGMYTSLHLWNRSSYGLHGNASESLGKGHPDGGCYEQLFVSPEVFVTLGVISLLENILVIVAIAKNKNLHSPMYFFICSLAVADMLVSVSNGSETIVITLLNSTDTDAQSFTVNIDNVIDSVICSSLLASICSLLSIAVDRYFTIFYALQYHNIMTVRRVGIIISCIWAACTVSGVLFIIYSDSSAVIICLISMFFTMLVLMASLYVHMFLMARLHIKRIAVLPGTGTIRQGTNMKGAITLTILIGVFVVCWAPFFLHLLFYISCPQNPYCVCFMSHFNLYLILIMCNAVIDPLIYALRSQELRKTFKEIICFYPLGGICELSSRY
Adenosine receptor A2a (Homo sapiens), sequence (P29274 whole entry): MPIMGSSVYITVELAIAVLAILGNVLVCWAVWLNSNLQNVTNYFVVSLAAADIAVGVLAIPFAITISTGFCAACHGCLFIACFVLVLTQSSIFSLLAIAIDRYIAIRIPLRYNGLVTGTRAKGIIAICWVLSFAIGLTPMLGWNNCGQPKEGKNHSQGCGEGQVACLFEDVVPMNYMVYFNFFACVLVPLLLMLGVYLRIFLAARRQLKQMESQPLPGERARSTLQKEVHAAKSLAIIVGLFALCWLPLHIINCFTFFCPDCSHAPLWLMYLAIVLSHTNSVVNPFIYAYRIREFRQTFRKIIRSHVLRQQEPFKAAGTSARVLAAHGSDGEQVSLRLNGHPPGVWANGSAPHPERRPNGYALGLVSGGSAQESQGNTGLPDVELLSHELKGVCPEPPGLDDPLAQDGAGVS
Melanocortin receptor 3 (Mus musculus), sequence (P33033 whole entry): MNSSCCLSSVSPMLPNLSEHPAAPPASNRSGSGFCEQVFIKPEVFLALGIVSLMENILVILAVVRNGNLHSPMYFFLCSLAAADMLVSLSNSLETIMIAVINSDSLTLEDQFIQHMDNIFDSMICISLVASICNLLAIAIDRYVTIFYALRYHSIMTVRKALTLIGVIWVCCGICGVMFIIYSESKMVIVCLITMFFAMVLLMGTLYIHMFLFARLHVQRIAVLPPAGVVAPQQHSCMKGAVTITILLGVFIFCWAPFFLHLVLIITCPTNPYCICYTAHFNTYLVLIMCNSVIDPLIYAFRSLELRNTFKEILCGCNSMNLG
Neuromedin-U receptor 2, sequence (Q9GZQ4 whole entry): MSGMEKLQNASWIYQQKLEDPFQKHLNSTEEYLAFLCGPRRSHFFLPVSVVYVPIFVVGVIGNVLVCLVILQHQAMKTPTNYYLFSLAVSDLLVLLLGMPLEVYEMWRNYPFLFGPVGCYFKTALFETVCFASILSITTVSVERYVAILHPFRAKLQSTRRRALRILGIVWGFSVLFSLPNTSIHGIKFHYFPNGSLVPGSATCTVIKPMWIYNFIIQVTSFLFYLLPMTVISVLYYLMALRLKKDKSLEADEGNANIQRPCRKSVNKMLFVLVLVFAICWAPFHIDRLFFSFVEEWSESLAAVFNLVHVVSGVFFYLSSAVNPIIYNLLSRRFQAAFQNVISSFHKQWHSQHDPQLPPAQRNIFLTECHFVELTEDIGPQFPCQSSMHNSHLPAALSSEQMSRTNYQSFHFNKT
Melanin-concentrating hormone receptor 1 (Homo sapiens), sequence (Q99705 whole entry): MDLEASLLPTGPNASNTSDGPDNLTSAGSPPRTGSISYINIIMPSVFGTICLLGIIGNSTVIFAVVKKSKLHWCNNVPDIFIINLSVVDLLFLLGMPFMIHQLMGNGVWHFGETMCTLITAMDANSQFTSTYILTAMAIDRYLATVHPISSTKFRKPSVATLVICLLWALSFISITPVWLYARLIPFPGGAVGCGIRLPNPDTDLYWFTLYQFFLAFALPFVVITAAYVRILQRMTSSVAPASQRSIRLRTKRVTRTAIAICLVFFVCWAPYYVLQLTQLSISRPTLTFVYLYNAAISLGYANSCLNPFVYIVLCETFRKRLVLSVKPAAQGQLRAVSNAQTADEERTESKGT

Row | SMILES | Activity [1] | Activity [2] | Activity [3] | Activity [4] | Activity [5] | Activity [6] | Activity [7] | Activity [8] | Activity [10] | Activity [11] | Activity [12] | Activity [13] | Activity [14] | EC50 (Neuromedin-U receptor 2; read-out: EC50) [µM] | Activity [15] | EC50 (Neuromedin-U receptor 2; hek293) | Activity [9]
1 | CN(C)c1ccc(-c2oc3ccccc3c(=O)c2O)cc1 | inactive | inactive | inactive | inactive | inactive | inactive | inactive | inactive | inactive | inactive | inactive | inactive | inactive |  | inactive | Not Active | inactive
2 | O=c1c(O)c(-c2cccc(Cl)c2)oc2ccccc12 | inactive | inactive | inactive | inactive | inactive | inactive | inactive | inactive | inactive | inactive | inactive | inactive | inactive |  | inactive | Not Active | inactive
3 | O=c1c(O)c(-c2ccc(Br)cc2F)oc2ccccc12 | inactive | inactive | inactive | inactive | inactive | inactive | inactive | inactive | inactive | inactive | inactive | inactive | inactive | 73 | inactive |  | inactive
4 | O=c1cc(-c2ccc(O)cc2)oc2ccccc12 | inactive | inactive | inactive | inactive | inactive | inactive | inactive | inactive | inactive | inactive | inactive | inactive | inactive |  | inactive | Not Active | inactive
5 | COc1ccc(C2C=Cc3ccccc3O2)cc1 (racemic) | inactive | inactive | inactive | inactive | inactive | inactive | inactive | inactive | inactive | inactive | inactive | inactive | inactive |  | inactive | Not Active | inactive
6 | COc1ccc(-c2oc3ccccc3c(=O)c2O)cc1O | inactive | inactive | inactive | inactive | inactive | inactive | inactive | inactive | inactive | inactive | inactive | inactive | inactive |  | inactive | Not Active | inactive

More lines, main results first:

Row | Activity [1] | Activity [2] | Activity [3] | Activity [4] | Activity [5] | Activity [6] | Activity [7] | Activity [8] | Activity [10] | Activity [11] | Activity [12] | Activity [13] | Activity [14] | EC50 (Neuromedin-U receptor 2; read-out: EC50) [µM] | Activity [15] | EC50 (Neuromedin-U receptor 2; hek293) | SMILES | Activity [9]
7 | inactive | inactive | inactive | inactive | inactive | inactive | inactive | inactive | inactive | inactive | inactive | inactive | inactive | 37.3 | inactive |  | O=c1c(O)c(-c2ccccc2F)oc2ccccc12 | inactive
8 | inactive | inactive | inactive | inactive | inactive | inactive | inactive | inactive | inactive | inactive | inactive | inactive | inactive |  | inactive | Not Active | COc1cccc(-c2oc3ccccc3c(=O)c2O)c1 | inactive
9 | inactive | inactive | inactive | inactive | inactive | inactive | inactive | inactive | inactive | inactive | inactive | inactive | inactive |  | inactive | Not Active | O=c1c(O)c(-c2ccc(O)c(O)c2)oc2ccccc12 | inactive
10 | inactive | inactive | inactive | inactive | inactive | inactive | inactive | inactive | inactive | inactive | inactive | inactive | inactive |  | inactive | Not Active | O=c1c(O)c(-c2ccc(O)cc2)oc2ccccc12 | inactive
11 | inactive | inactive | inactive | inactive | inactive | inactive | inactive | inactive | inactive | inactive | inactive | inactive | inactive |  | inactive | Not Active | CCN(CC)c1ccc(-c2oc3ccccc3c(=O)c2O)cc1 | inactive
